# Measured values: ChEMBL document CHEMBL3596117, “Identification of 3,5,6-substituted indolin-2-one's inhibitors of Aurora B by development of a luminescent kinase assay” (Bioorg Med Chem Lett, 2015)
# Biological target: T1, Aurora kinase B (Homo sapiens, UniProt Q96GD4)
# Test: Inhibition of aurora B kinase (unknown origin) at 10 uM using ATP and SB2 substrate incubated at 37 degC for 2 hrs by kinase-Glo reagent based luminescent kinase assay
# In short: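 Aurora B at 300 ng/well with ATP and peptide substrate SB2 at the optimized levels. DMSO was kept below 2% by volume. Activity was read by Kinase-Glo luminescence, which measures the ATP left after the reaction.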
# T1 sequence (Q96GD4 whole entry): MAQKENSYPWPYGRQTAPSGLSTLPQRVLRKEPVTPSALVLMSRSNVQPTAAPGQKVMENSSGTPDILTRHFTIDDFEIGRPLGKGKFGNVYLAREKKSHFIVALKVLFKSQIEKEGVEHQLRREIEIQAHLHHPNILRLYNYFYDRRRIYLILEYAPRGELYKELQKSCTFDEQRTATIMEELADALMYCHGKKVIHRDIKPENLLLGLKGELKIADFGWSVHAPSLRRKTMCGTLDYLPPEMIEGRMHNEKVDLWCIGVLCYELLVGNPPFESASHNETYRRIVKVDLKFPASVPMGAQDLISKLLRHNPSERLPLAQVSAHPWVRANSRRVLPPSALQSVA
row,inhibition [%],SMILES
1,31,C=CCNC(=S)Nc1cc2c(cc1N(CCC)CCC)/C(=C/c1ccc3c(c1)OCO3)C(=O)N2
2,97,O=C(Nc1ccc(C(F)(F)F)cc1)Nc1cc2c(cc1N1CCCC1)/C(=C/c1ccc[nH]1)C(=O)N2
3,< 30,C=CCNC(=S)Nc1cc2c(cc1Oc1cc(C)cc(C)c1)C(Cc1ccccc1)C(=O)N2 (stereo not given)
4,< 30,CCCC1(C(=O)OCC)C(=O)Nc2cc(NC(=O)Nc3ccc(F)cc3)c(N3CCN(c4cccc(C)c4C)CC3)cc21 (stereo not given)
5,< 30,COc1ccc(/C=C2\C(=O)Nc3cc(NC(C)=O)c(N4CCOCC4)cc32)cc1
6,< 30,CCCC1(C(=O)OCC)C(=O)Nc2cc(NC(C)=O)c(N3CCN(c4cccc(C)c4C)CC3)cc21 (stereo not given)
7,< 30,CCCCC1C(=O)Nc2cc(NC(=O)Nc3ccc(F)cc3)c(N3CCOCC3)cc21 (stereo not given)
8,65,O=C(Nc1ccc(F)cc1)Nc1cc2c(cc1N1CCOCC1)/C(=C/c1ccc(F)cc1)C(=O)N2
9,< 30,CCc1ccc(Oc2cc3c(cc2NS(=O)(=O)c2ccc(C)cc2)NC(=O)C3)cc1
10,< 30,Cc1cc(C)cc(Oc2cc3c(cc2NS(=O)(=O)c2ccc(F)cc2)NC(=O)C3Cc2ccccc2)c1 (stereo not given)
11,83,CCN(CC)c1cc2c(cc1NC(C)=O)NC(=O)/C2=C\c1ccc[nH]1

# Continued, molecule first:
row,SMILES,inhibition [%]
1,CC(=O)Nc1cc2c(cc1N1CCOCC1)/C(=C/c1ccco1)C(=O)N2,< 30
2,C=CCC1C(=O)Nc2cc(NC(=O)Nc3ccc(F)cc3)c(N(CCC)CCC)cc21 (stereo not given),< 30
3,CCC/C=C1\C(=O)Nc2cc(NC(C)=O)c(N(CC)CC)cc21,< 30
4,C=CCC1C(=O)Nc2cc(NC(=S)Nc3ccccc3OC)c(N(CCC)CCC)cc21 (stereo not given),35
5,O=C1Cc2cc(N3CCOCC3)c(NC(=O)Nc3ccc(F)cc3)cc2N1,< 30
6,Cc1cc(C)cc(Oc2cc3c(cc2NC(=O)Nc2ccc(OC(F)(F)F)cc2)NC(=O)C3Cc2ccccc2)c1 (stereo not given),< 30
7,CCCCCCCNC(=O)Nc1cc2c(cc1N1CCN(C(=O)OCC)CC1)/C(=C/c1ccc[nH]1)C(=O)N2,< 30
8,O=C(Nc1ccc(C(F)(F)F)cc1)Nc1cc2c(cc1N1CCCC1)/C(=C/c1cccs1)C(=O)N2,47
9,CCN(CC)c1cc2c(cc1NC(C)=O)NC(=O)/C2=C\c1ccccn1,< 30
10,CCN(CC)c1cc2c(cc1NC(C)=O)NC(=O)/C2=C\c1cccs1,< 30

# Biological target: T1, Aurora kinase B
# Test: Inhibition of aurora B kinase (unknown origin) using ATP and SB2 substrate incubated at 37 degC for 2 hrs by kinase-Glo reagent based luminescent kinase assay
# In short: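 Aurora B at 300 ng/well with ATP and peptide substrate SB2 at optimized levels, DMSO below 2% by volume. Kinase activity was quantified by Kinase-Glo luminescence of the ATP remaining after the reaction. The assay was validated with 48 enzyme-containing and 48 enzyme-free wells for the Z′-factor. IC50 values were derived from this luminescent assay.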
row,IC50 [nM],SMILES
1,8200,O=C(Nc1ccc(F)cc1)Nc1cc2c(cc1N1CCOCC1)/C(=C/c1ccc3c(c1)OCO3)C(=O)N2
2,1800,O=C(Nc1ccc(C(F)(F)F)cc1)Nc1cc2c(cc1N1CCCC1)/C(=C/c1ccc[nH]1)C(=O)N2
3,3300,O=C(Nc1ccc(F)cc1)Nc1cc2c(cc1N1CCOCC1)/C(=C/c1ccc[nH]1)C(=O)N2
4,2500,CCN(CC)c1cc2c(cc1NC(C)=O)NC(=O)/C2=C\c1ccc[nH]1
